The source made the active and inactive calls.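 How the source made its calls, unless noted: active means inhibition above 20% together with a positive visual image hit; inconclusive means visual image hit but inhibition not above 20%; inactive means no visual image hit.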
Tests used:
[1] = inhibitors of TNFa-induced NFkB p65 translocation, primary screen, imaging, HUVEC, MLSMR starter and 10KST1 sets (AID 438); conditions: HUVEC TNFa-induced p65 nuclear translocation; cell count: measured here: nuclei count (cytotoxicity indicator), at 2.08 µM; inhibition: at 2 µM, stronger effect = higher value, 0% TNFa-plus-vehicle, 100% no-TNFa wells;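 further: compound added about 3h40 before a 20 min TNFalpha stimulation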;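 on inhibition: signal is the nuclear over cytoplasmic p65 intensity ratio per well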
[2] = inhibitors of mutant huntingtin aggregation, primary screen, imaging, exon1htt(103Q)mCFP cells, high-content imaging (AID 483;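 active means visual image review flags a hit and inhibition of aggregation exceeds 20%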;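 further: compound exposure lasted 3 days before fixation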;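 on nuclei count: percent of the per-plate median nuclei count of sample wells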); conditions: exon1htt(103Q)mCFP cell line, aggregate imaging, at 2 µM; inhibition of aggregation: stronger effect = higher value; nuclei count: measured here: cell count, toxicity
[3] = inhibitors of E-selectin induction by TNFa, primary screen, imaging, HUVEC, immunofluorescence, MLSMR starter and 10KST1 sets (AID 487;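 active means visually confirmed hit in the image check and inhibition above 20%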;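 on inhibition: signal is fraction of cell area covered by stained E-selectin grains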;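 on nuclei count: 100% = median nuclei count of all wells on the same plate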); conditions: HUVEC TNFalpha-induced E-selectin immunofluorescence imaging, at 2 µM; inhibition: stronger effect = higher value; nuclei count: measured here: cell number, toxicity
[4] = target: Voltage-gated potassium channel subunit beta-2 (Rattus norvegicus) (UniProt P62483); assay: KvBeta enzyme negative modulators, primary screen, biochemical, NADPH fluorescence (AID 622;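 active means fluorescence slope higher than the sample average by over 3 SD, cut at about -0.22 in these data, passing the limit was not always enough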;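 further: slope of raw intensity against log time taken from 70 to 1610 s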); conditions: recombinant KvBeta, 4-cyanobenzaldehyde reduction, at 10 µM, stronger effect = higher value
[5] = target: Voltage-gated potassium channel subunit beta-2 (Rattus norvegicus) (UniProt P62483); assay: KvBeta positive modulators, primary screen, biochemical, NADPH fluorescence (AID 623;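 active means NADPH fluorescence slope more negative than the mean of all samples by about 3 SD, 99.7% confidence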;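 further: fluorescence intensity change per second fitted from 20 to 320 s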); conditions: Recombinant KvBeta, NADPH fluorescence decrease slope, 10 min; at 10 µM; stronger effect = lower value
[6] = target: Muscarinic acetylcholine receptor M4 (Homo sapiens) (UniProt P08173); assay: compounds altering M4/GIRK thallium flux, either direction, primary screen, M4 allosteric agonist project, cell-based, HEK293 M4/GIRK, BTC-AM (AID 625;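 active means fluorescence slope after compound addition differing from the mean of all tested samples at 99.7% confidence, mostly higher but some lower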;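 further: thallium influx through GIRK channels coupled to M4 in HEK293 cells with BTC-AM dye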); conditions: at 10 µM, actives lie on both sides
How it was run: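 assay system = HEK293 cells with M4 receptor and GIRK channels | medium = pH 7.3 thallium assay buffer | doses = 10 µM final, single point | timing = cells overnight at 37 °C, BTC-AM loading 1 h, reads 2 min total | signal = BTC-AM fluorescence, 1 Hz kinetic reads | read-out = post-addition slope, 15–24 s, of baseline-normalized fluorescence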

[7] = inhibitors of Sendai virus-induced IRF3 signaling, primary screen, TLR/RLR signaling modifier project, cell-based, Sendai virus stimulus, luciferase, 10K MLSCN set (AID 602276;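 active means inhibition at or above 50% at 10 µM; inactive means inhibition below 50%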;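 further: firefly luciferase from ISG56 promoter only with Renilla not read in this screen; 0% = Sendai virus plus DMSO and 100% = medium plus DMSO without virus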); conditions: HEK293 RL24 IRF3 luciferase reporter, at 10 µM, stronger effect = higher value
[8] = inhibitors of poly I:C-induced TLR3 signaling, primary screen, cell-based, poly I:C stimulus, luciferase, 10K MLSCN set (AID 602277;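 active means inhibition of the reporter signal at or above 50%; inactive means inhibition below 50%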); conditions: HEK293-TLR3 RL24 IRF3 luciferase reporter, at 10 µM, stronger effect = higher value

Sequence of Voltage-gated potassium channel subunit beta-2 (Rattus norvegicus) (P62483 whole entry, looked up): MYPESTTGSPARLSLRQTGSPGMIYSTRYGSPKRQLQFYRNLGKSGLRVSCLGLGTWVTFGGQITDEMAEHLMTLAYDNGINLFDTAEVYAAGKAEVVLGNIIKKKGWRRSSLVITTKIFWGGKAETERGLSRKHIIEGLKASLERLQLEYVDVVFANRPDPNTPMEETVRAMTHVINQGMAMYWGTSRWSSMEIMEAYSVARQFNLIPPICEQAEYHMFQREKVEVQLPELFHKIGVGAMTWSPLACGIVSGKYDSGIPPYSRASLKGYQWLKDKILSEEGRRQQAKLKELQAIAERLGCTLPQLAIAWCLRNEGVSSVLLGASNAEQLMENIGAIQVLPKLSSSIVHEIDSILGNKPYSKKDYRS
Sequence of Muscarinic acetylcholine receptor M4 (Homo sapiens) (P08173 whole entry, looked up): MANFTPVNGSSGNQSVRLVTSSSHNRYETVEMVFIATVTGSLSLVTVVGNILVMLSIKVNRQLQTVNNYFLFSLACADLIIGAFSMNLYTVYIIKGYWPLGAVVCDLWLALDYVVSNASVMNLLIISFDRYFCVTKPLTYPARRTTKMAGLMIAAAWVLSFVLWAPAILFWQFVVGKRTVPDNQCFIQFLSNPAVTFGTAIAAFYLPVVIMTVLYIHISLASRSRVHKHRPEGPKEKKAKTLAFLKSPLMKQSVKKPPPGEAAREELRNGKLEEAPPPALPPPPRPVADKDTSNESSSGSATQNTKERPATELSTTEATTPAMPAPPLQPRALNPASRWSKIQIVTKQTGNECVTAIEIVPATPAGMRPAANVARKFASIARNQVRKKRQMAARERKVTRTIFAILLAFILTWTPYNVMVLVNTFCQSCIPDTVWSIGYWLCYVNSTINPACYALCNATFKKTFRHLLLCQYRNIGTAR

| Compound | cell count [1] | inhibition [1] | inhibition of aggregation [2] | nuclei count [2] [%] | inhibition [3] | nuclei count [3] [%] | fluorescence slope [4] | NADPH fluorescence slope [5] | fluorescence slope [6] | inhibition [7] | inhibition [8] |
| --- | --- | --- | --- | --- | --- | --- | --- | --- | --- | --- | --- |
| CN1CCCC(OC(=O)COc2ccc(Br)cc2)C1 (stereo not drawn) | 430 | -3.5% (inactive) | 2.1% (inactive) | 97 | -63.5% (inactive) | 87.2 | -0.489 (inactive) | 0.000124 (inactive) | 0.0054 (inactive) | -9.52% (inactive) | -1.12% (inactive) |
| O=c1c2ccccc2cnn1-c1nc2ccccc2s1 | 480 | -1% (inactive) | -5.1% (inactive) | 98.1 | -33.8% (inactive) | 117 | -0.133 (inactive) | -1.6e-05 (inactive) | 0.00555 (inactive) | 20.5% (inactive) | 93.6% (active) |
| CCOc1ccc(N2CC(C(=O)Nc3ccc(F)cc3F)CC2=O)cc1 (stereo not drawn) | 847 | 10.1% (inactive) | 7.4% (inactive) | 92.8 | -3.5% (inactive) | 99.9 | -0.587 (inactive) | 2.2e-05 (inactive) | 0.00677 (inactive) | 6.56% (inactive) | 26.2% (inactive) |
| Cc1cc(C)cc(N2CCCn3c2nc2c3c(=O)n(CCN3CCOCC3)c(=O)n2C)c1 | 390 | 3.3% (inactive) | 0.7% (inactive) | 108 | 27.6% (inactive) | 103 | -0.388 (inactive) | 6.6e-05 (inactive) | 0.00574 (inactive) | 18.5% (inactive) | 34.4% (inactive) |
| Oc1cccc2ccc(Nc3ccccn3)nc12 | 583 | -9.7% (inactive) | -24.8% (inactive) | 82.5 | 11.4% (inactive) | 99.8 | -0.563 (inactive) | -3.9e-05 (inactive) | 0.0033 (inactive) | 11% (inactive) | 97.5% (active) |
| Cc1cc2ncn(N)c2cc1C | 711 | -25.9% (inactive) | -20.7% (inactive) | 108 | -53.3% (inactive) | 118 | -0.224 (inactive) | -1e-05 (inactive) | 0.00519 (inactive) | 17.6% (inactive) | 15.1% (inactive) |
| COc1ccc(OC)c(S(=O)(=O)Nc2ccccc2C(=O)O)c1 | 702 | -4.4% (inactive) | 0% (inactive) | 100 | 35.6% (inactive) | 85.9 | -0.569 (inactive) | 1.5e-05 (inactive) | 0.0048 (inactive) | 23.8% (inactive) | 18.9% (inactive) |
| CCc1nnc(NC(=O)c2cccc(C(=O)Nc3nnc(CC)s3)n2)s1 | 700 | -23.3% (inactive) | 13.6% (inactive) | 120 | -18.7% (inactive) | 107 | -0.398 (inactive) | -3.4e-05 (inactive) | 0.00556 (inactive) | -5.37% (inactive) | -13.7% (inactive) |
| Cn1cc(C(=O)NC2CCCCCCC2)c(=O)c2cc(S(=O)(=O)N3CCCC3)ccc21 | 614 | 3.5% (inactive) | 8.6% (inactive) | 109 | -3.4% (inactive) | 106 | -0.319 (inactive) | -4.1e-05 (inactive) | 0.00744 (inactive) | 10.2% (inactive) | 24.5% (inactive) |
| CC1(C)CC(=O)C(C=NCCO)=C(O)C1 | 416 | -1.8% (inactive) | 57% (active) | 23.4 | -45.4% (inactive) | 123 | -0.243 (inactive) | -2.1e-05 (inactive) | 0.00793 (inactive) | 21.7% (inactive) | -0.595% (inactive) |
| COCCCNC(=O)c1ccc2c(c1)OCO2 | 391 | 1.4% (inactive) | 0.6% (inactive) | 107 | -36.4% (inactive) | 108 | -0.567 (inactive) | -9.1e-05 (inactive) | 0.00354 (inactive) | -10.8% (inactive) | -37.6% (inactive) |
| COc1ccc(N(CC(=O)NC2CCCC2)C(=O)Cn2nnc(-c3ccc(C)cc3)n2)cc1 | 465 | -3.9% (inactive) | 8.3% (inactive) | 90.6 | -65.7% (inactive) | 106 | -0.587 (inactive) | 8e-06 (inactive) | 0.00452 (inactive) | -14.1% (inactive) | 0.19% (inactive) |
| O=C(Nc1ccc(Cl)cc1)C1CC=CCC1C(=O)OCC(F)(F)C(F)F (stereo not drawn) | 628 | 8.2% (inactive) | 31.1% (inactive) | 88 | -17.6% (inactive) | 96.7 | -0.319 (inactive) | -7e-05 (inactive) | 0.00812 (inactive) | 11.2% (inactive) | 3.19% (inactive) |
| CCNc1nc(NC(C)C)nc(N(C#N)CCOc2ccc(Cl)cc2Cl)n1 | 603 | -8.6% (inactive) | 20.7% (inactive) | 98.5 | -123% (inactive) | 96.3 | -0.446 (inactive) | -3.7e-05 (inactive) | 0.00644 (inactive) | 15.5% (inactive) | -2.09% (inactive) |
| Cc1cc(C(=O)CSCc2nnc3n(CCC(C)C)c(=O)c4ccccc4n23)c(C)n1C | 284 | -11.2% (inactive) | -1.8% (inactive) | 94.2 | -26.1% (inactive) | 88.8 | -0.558 (inactive) | 3.1e-06 (inactive) | 0.00507 (inactive) | 14.8% (inactive) | 26.1% (inactive) |
| N#Cc1cn(CC(=O)N2CCCC2)c2ccccc12 | 391 | 3% (inactive) | -10.4% (inactive) | 108 | -18.5% (inactive) | 95.9 | -0.562 (inactive) | -6.6e-05 (inactive) | 0.00355 (inactive) | 17.7% (inactive) | 22.5% (inactive) |
| CCOc1ccc2[nH]c(=O)c(CN(Cc3ccccc3)C(=O)N3CCCC3)cc2c1 | 497 | -14.1% (inactive) | 14.8% (inactive) | 67.9 | 54.1% (inactive) | 48.2 | -0.475 (inactive) | 6.7e-06 (inactive) | 0.00557 (inactive) | 10.6% (inactive) | 25.9% (inactive) |
| Cc1cccc(N2CCN(C(=O)c3ccc(NS(=O)(=O)c4c(C)noc4C)cc3)CC2)c1C | 334 | 5.4% (inactive) | -23.1% (inactive) | 97.7 | -283% (inactive) | 84.9 | -0.545 (inactive) | -7.3e-05 (inactive) | 0.00603 (inactive) | -6.14% (inactive) | -0.151% (inactive) |
| O=C(COC(=O)c1ccc(S(=O)(=O)Nc2ccccc2)cc1)NCCN1C(=O)CSC1=O | 396 | -3.1% (inactive) | 2.9% (inactive) | 105 | -88.8% (inactive) | 117 | -0.372 (inactive) | -8.7e-05 (inactive) | 0.0079 (inactive) | 0.13% (inactive) | 19.9% (inactive) |
| Cc1ccc(Cn2c(SCC(C)C)nc3c2c(=O)n(C)c(=O)n3C)cc1 | 468 | -1.3% (inactive) | -13.4% (inactive) | 111 | -65.5% (inactive) | 119 | -0.468 (inactive) | -0.000354 (inactive) | 0.00373 (inactive) | 16.7% (inactive) | 14.4% (inactive) |
| COCCCNC(=O)CCc1nc(-c2ccccc2Cl)no1 | 476 | 8.6% (inactive) | -10.1% (inactive) | 95.7 | -130% (inactive) | 132 | -0.556 (inactive) | -9.5e-06 (inactive) | 0.00327 (inactive) | 17.7% (inactive) | 23.4% (inactive) |
| COc1ccc2c(c1)c1c(n2C(C)=O)C(OC(C)=O)=NCC1 | 904 | -1.4% (inactive) | -12.8% (inactive) | 101 | -98.4% (inactive) | 128 | -0.166 (active) | -2.6e-05 (inactive) | 0.00438 (inactive) | 13.2% (inactive) | -6.44% (inactive) |
| COc1ccc(C2C(C(=O)c3sc(C)nc3C)=C(O)C(=O)N2CCN2CCOCC2)cc1 (stereo not drawn) | 438 | 4.5% (inactive) | 0.7% (inactive) | 107 | 31.3% (inactive) | 84.8 | -0.531 (inactive) | -5.5e-05 (inactive) | 0.00651 (inactive) | 4% (inactive) | 1.15% (inactive) |
| Cc1cc(C)nc(N2CCCC(C(=O)Nc3ccc4c(c3)OCO4)C2)n1 (stereo not drawn) | 563 | -19.4% (inactive) | 15.3% (inactive) | 71.5 | 7.1% (inactive) | 95.8 | -0.279 (inactive) | 4.9e-06 (inactive) | 0.0054 (inactive) | -3.52% (inactive) | -3.39% (inactive) |
| Cc1ccc(C(=O)NC2CC3CCCC(C2)N3C(=O)NC2CCCCC2)cc1 (stereo not drawn) | 391 | -5% (inactive) | 0.8% (inactive) | 98.7 | -32.5% (inactive) | 80.8 | -0.559 (inactive) | 5.4e-08 (inactive) | 0.00417 (inactive) | -0.377% (inactive) | 9.12% (inactive) |
| Cc1ccccc1-c1nc(CN2CCC(C(=O)NCCCN3CCOCC3)CC2)c(C)o1 | 598 | -5.3% (inactive) | -16.7% (inactive) | 89.8 | -67.2% (inactive) | 102 | -0.496 (inactive) | 6.2e-05 (inactive) | 0.00497 (inactive) | -3.78% (inactive) | 22.4% (inactive) |
| Cc1nc(SCC(=O)c2c[nH]c3ccccc23)n[nH]1 | 339 | -6.5% (inactive) | -7.8% (inactive) | 103 | -81.8% (inactive) | 76.3 | -0.472 (inactive) | -6.1e-05 (inactive) | 0.00544 (inactive) | 17.1% (inactive) | 14.3% (inactive) |
| Cc1ccccc1NC(=O)c1ccccc1 | 373 | 1.7% (inactive) | 13.2% (inactive) | 104 | -49.6% (inactive) | 110 | -0.469 (inactive) | 2.1e-05 (inactive) | 0.00509 (inactive) | 1.39% (inactive) | -13% (inactive) |
